# From PMC11920041 (NPJ Parkinson's Disease, 2025)
# Where two headings read alike, the source gives them in different places.
# Experiments:
# [1] = concomitant use in patients with PD; cited from earlier work
# [2] = cited from earlier work
# [3] = administered in combination with carbidopa; cited from earlier work
# [4] = type: in vivo; conditions: human, plasma, oral, median [interquartile range]; for AUC: up to 3 h
# Summary of the method: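 Fasting ≥12 h after last meal, dosing from 9:00 a.m.; PD patients on oral levodopa, diagnosed by UK Brain Bank criteria; no concomitant magnesium oxide or prokinetics. Blood via indwelling catheter before and 15–180 min after dose; centrifuged 1000 g, 10 min, 4 °C; plasma stored −80 °C; HPLC-ECD. Cmax and Tmax taken from the curve; AUC to 3 h by linear trapezoidal rule.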
# [5] = mice; cited from earlier work
# tyrDC = conditions: cited from earlier work
# AADC = conditions: cited from earlier work
# [6] = system: small intestinal bacterial overgrowth (SIBO); conditions: eradication of SIBO in patients with PD; cited from earlier work
# [7] = female, female patients, n = 12
smiles,measurement,setting,value
COc1ccc2nc([S@@+]([O-])Cc3ncc(C)c(OC)c3C)[nH]c2c1 [esomeprazole],effect on levels of carbidopa in the plasma,[1],without affecting
same,effect on levels of levodopa in the plasma,[1],reduced
[O]=[Mg] [magnesium oxide],effect of concomitant use on bioavailability of levodopa,[2],may reduce
N[C@@H](Cc1ccc(O)c(O)c1)C(=O)O [levodopa],half-life,[3],approximately 90 min
same,AUC,[4]; [7],12.7 µM·h
same,Cmax,[4]; [7],10.4 µM
same,Tmax,"[4]; low levodopa Cmax group (< 9 μmol/L), n = 11",45 min
same,AUC,"[4]; male, male patients, n = 9",6.95 µM·h
same,Cmax,"[4]; male, male patients, n = 9",4.88 µM
same,Tmax,"[4]; male, male patients, n = 9",45 min
"N[C@@](CF)(Cc1ccc(O)cc1)C(=O)O [AFMT, (S)-α-fluoromethyltyrosine]",effect of concomitant use on levodopa Cmax,[5],increased
same,inhibition of tyrDC-mediated levodopa decarboxylation,tyrDC,selective inhibitor
same,effect on AADC,AADC,without affecting AADC
CO[C@H]1/C=C/O[C@@]2(C)Oc3c(C)c(O)c4c(O)c(c5c(nc6cc(C)ccn65)c4c3C2=O)NC(=O)/C(C)=C\C=C\[C@H](C)[C@H](O)[C@@H](C)[C@@H](O)[C@@H](C)[C@H](OC(C)=O)[C@@H]1C [rifaximin],effect on motor fluctuations,[6],improves motor fluctuations
